Assay results from PMC4894453 (Scientific Reports, 2014).
Converted amounts (≈) assume the structure as drawn. “Also recorded” adds a separate entry of the source. Like-named read-outs stand apart in the source and are kept apart here.

Columns and labels:
S. aureus Newman [1] = test: Membrane potential by flow cytometry with DiOC2; assay type: cell-based, Staphylococcus aureus; conditions: DiOC2(3); for dissipation of the membrane potential: 10 μM, 30 min
Summary of the method: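 Exponential-phase S. aureus Newman (OD600 ≈ 0.3, Mueller-Hinton II broth) treated with test compound at 100, 10 or 1 μM for 30 min at 37°C. Cells stained 5 min with 30 μM DiOC2(3) and run on flow cytometry (10,000 events, 488 nm excitation, green and red emission). Red/green fluorescence ratio histograms compared. CCCP was the positive control; at least two independent samples.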

[2] = tested on: Bacillus anthracis sterne; test: microbe, parasite or virus in culture; assay type: cell-based; conditions: for MIC: Bacillus anthracis, read-out: MIC against Gram-positive bacteria, BA; for MIC against Gram-positive bacteria, BA: 18–20 h
[3] = Cytotoxicity, CellTiter-Glo viability; assay type: cell-based; conditions: African green monkey, Vero cells (kidney epithelial cells; ATCC CCL-81)
Summary of the method: (§1)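 Vero kidney epithelial cells exposed 72 h to test compound (final 200–0.1 μg/ml in DMEM; diluted from 10 mg/ml DMSO stocks). Viability read by CellTiter-Glo luminescence. IC50 is the concentration giving 50% viability loss, from curve fitting. Selectivity index is the cytotoxic IC50 divided by the MIC against S. aureus Newman.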

[4] = tested on: Vero cells (kidney epithelial cells; ATCC CCL-81); test: Cytotoxicity, CellTiter-Glo viability; assay type: cell-based; conditions: for Selectivity index: Cytotox IC50/MIC against methicillin-susceptible S. aureus Newman; for Cytotox IC50: Vero kidney cells, 72 h, 50% reduction of viability
Summary of the method: as §1

[5] = tested on: panel of clinical relevant Gram-positive pathogens; test: MIC, statements over the Gram-positive panel; assay type: cell-based; conditions: read-out: MIC over the Gram-positive panel
[6] = tested on: Streptococcus pneumoniae R6; test: MIC, microbroth dilution, Streptococcus pneumoniae; assay type: cell-based; conditions: for MIC: Streptococcus pneumoniae, R6, read-out: MIC against Gram-positive bacteria, SPn; for MIC against Gram-positive bacteria, SPn: Streptococcus pneumoniae R6, 18–20 h
Summary of the method: (§2)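 CLSI microbroth dilution in Mueller-Hinton broth. Test compound at final 200–0.1 μg/ml, diluted from 10 mg/ml DMSO stocks. Plates incubated 18–20 h. MIC is the lowest concentration preventing visible growth.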

[7] = tested on: methicillin-resistant Staphylococcus aureus N315; test: MIC, microbroth dilution, MRSA; assay type: cell-based; conditions: for MIC: Staphylococcus aureus, MRSA, read-out: MIC against Gram-positive bacteria, MRSA; for MIC against Gram-positive bacteria, MRSA: S. aureus N315, 18–20 h
Summary of the method: as §2

[8] = tested on: Bacillus subtilis ATCC 23857; test: MIC, microbroth dilution, Bacillus subtilis; assay type: cell-based; conditions: for MIC: Bacillus subtilis, ATCC23857, read-out: MIC against Gram-positive bacteria, BS; for MIC against Gram-positive bacteria, BS: Bacillus subtilis ATCC 23857, 18–20 h
Summary of the method: as §2

[9] = tested on: Enterococcus faecalis ATCC 33186; test: MIC, microbroth dilution, Enterococcus faecalis; assay type: cell-based; conditions: for MIC: Enterococcus faecalis; for MIC against Gram-positive bacteria, EF: Enterococcus faecalis ATCC 33186
[10] = tested on: Streptococcus pyogenes ATCC 700294; test: MIC, microbroth dilution, Streptococcus pyogenes; assay type: cell-based; conditions: for MIC: Streptococcus pyogenes, ATCC700294, read-out: MIC against Gram-positive bacteria, SP; for MIC against Gram-positive bacteria, SP: Streptococcus pyogenes ATCC 700294, 18–20 h
S. aureus Newman [11] = test: Macromolecular synthesis, radiolabelled precursors; assay type: cell-based, Staphylococcus aureus; conditions: 1 and 4 × MIC, 20 min
Summary of the method: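 Three independent S. aureus Newman cultures grown to mid-log phase (OD600 ≈ 0.3), then pulsed with 1 μCi/mL [methyl-3H]thymidine, [5,6-3H]uridine or [4,5-3H]leucine. After 5 min, test compound added at 1 and 4× its Newman MIC for 20 min at 37°C. Cold 10% TCA precipitates collected on GF/C filters, washed with 95% ethanol and counted by scintillation; expressed as relative percent activity. Controls: novobiocin, rifampicin, tetracycline.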

S. aureus Newman [12] = test: Membrane permeability by flow cytometry with propidium iodide; assay type: cell-based, Staphylococcus aureus; conditions: 10 μM, 30 min, concentrations causing dissipation of the membrane potential
Summary of the method: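 S. aureus Newman grown in Mueller-Hinton II broth to OD600 ≈ 0.3 and exposed to test compound at 10 μM for 30 min. Propidium iodide (10 μM) added for 10 min in the dark. Flow cytometry: 10,000 events, 488 nm excitation, red fluorescence; event histograms compared. Thioridazine at 100 μg/mL served as positive control.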

[13] = tested on: methicillin-susceptible Staphylococcus aureus Newman; test: MIC, microbroth dilution, MSSA; assay type: cell-based; conditions: for MIC against Gram-positive bacteria, MSSA: S. aureus Newman, 18–20 h
Summary of the method: as §2

[14] = tested on: Clostridium difficile BAA 1803; test: MIC, microbroth dilution, anaerobic, Clostridium difficile; assay type: cell-based; conditions: for MIC: Clostridioides difficile, BAA1803, 24 h, read-out: MIC against Gram-positive bacteria, CD, Clostridium difficile BAA 1803; for MIC / MIC against Gram-positive bacteria, CD: Brain-heart infusion broth, 24 h, anaerobic; for MIC against Gram-positive bacteria, CD: Clostridium difficile BAA 1803
[15] = tested on: erythrocytes of defibrinated sheep blood; test: Hemolysis assay; assay type: cell-based; conditions: sheep erythrocytes 5% in PBS, 37°C, 90 min
Summary of the method: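 Defibrinated sheep blood spun at 350 rcf for 20 min; plasma and buffy coat discarded. Erythrocytes washed three times in PBS pH 7.4, then made to a 5% v/v suspension. Suspension mixed 1:1 with two-fold serial dilutions of test compound, with Triton X-100 as positive control. Incubated 37°C for 90 min and centrifuged; supernatant OD540 read. Lysis = (sample − blank)/positive control; EC50 from curve fitting.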

[16] = ATCC33186, read-out: MIC against Gram-positive bacteria, EF, Enterococcus faecalis ATCC 33186, Mueller-Hinton broth, 18–20 h

Compound | MIC [2] [µg/mL] | Selectivity index [4] | MIC [5] [µg/mL] | MIC [6] [µg/mL] | MIC [7] [µg/mL] | MIC [8] [µg/mL] | MIC [10] [µg/mL] | dissipation of the membrane potential (S. aureus Newman [1]) | biosynthesis of DNA, RNA and protein (S. aureus Newman [11]) | MIC against Gram-positive bacteria, EF ([9]; Mueller-Hinton broth, 18–20 h) [µg/mL] | physical integrity of the S. aureus membrane (propidium iodide uptake) (S. aureus Newman [12]) | MIC [14] [µg/mL] | MIC [9, 16] [µg/mL] | MIC against Gram-positive bacteria, MSSA [13] [µg/mL] | further results
CC(=O)C1=C(O)C(CC(C)C)NC1=O (stereo not shown) [Compound 2, 3-acetyl-4-hydroxy-5-isobutyl-1H-pyrrol-2(5H)-one] | > 200 | 1 | > 200 | > 200 | > 200 | > 200 | > 200 |  |  |  |  |  |  |  | effect on the membrane potential (S. aureus Newman [1]; up to 100 μM): failed to affect the membrane potential; IC50 at 72 h [3]: 217 µg/mL (≈ 1100 µM); MIC ([9]; ATCC33186, read-out: MIC against Gram-positive bacteria, EF): > 200 µg/mL
C/C(O)=C1\C(=O)C(CC(C)C)N(C(=O)CCCCCc2ccccc2)C1=O (stereo not shown) [Compound 5, (Z)-3-(1-hydroxyethylidene)-5-isobutyl-1-(6-phenylhexanoyl)pyrrolidine-2,4-dione] | > 200 | 14 |  | 0.78 (≈ 2.1 µM) | < 0.1 | 1.56 (≈ 4.2 µM) | 3.13 (≈ 8.43 µM) | slightly lower than reutericyclin | reduced | 0.78 (≈ 2.1 µM) | did not disrupt the physical integrity |  |  |  | fold improvement in activity over reutericyclin ([6]; Strep. pneumoniae): 4 fold; fold improvement in activity over reutericyclin ([7]; MRSA N315): 4 fold; fold improvement in activity over reutericyclin ([10]; Strep. pyogenes): 2 fold
CCCCCCC/C=C/C(=O)N1C(=O)/C(=C(\O)CCCC)C(=O)C1CC(C)C (stereo not shown) [Compound 6, (Z)-1-((E)-dec-2-enoyl)-3-(1-hydroxypentylidene)-5-isobutylpyrrolidine-2,4-dione] | 0.39 (≈ 0.996 µM) | >58 | < 1 | 3.13 (≈ 7.99 µM) | < 0.1 | 0.39 (≈ 0.996 µM) | 3.13 (≈ 7.99 µM) | slightly lower than reutericyclin; also recorded: did not rapidly dissipate the membrane potential |  |  | did not disrupt the physical integrity | < 0.03 | 0.2 (≈ 0.511 µM) |  | fold improvement in activity over reutericyclin ([13]; S. aureus, strain not given): > 4 fold; fold improvement in activity over reutericyclin ([14]; C. difficile): > 3 fold
CCCCCCC/C=C/C(=O)N1C(=O)/C(=C(\O)c2ccccc2)C(=O)C1CC(C)C (stereo not shown) [Compound 7, (Z)-1-((E)-dec-2-enoyl)-3-(hydroxy(phenyl)methylene)-5-isobutylpyrrolidine-2,4-dione] | > 200 | >125 | < 1 | 12.5 (≈ 30.4 µM) | < 0.1 | 0.78 (≈ 1.9 µM) | 12.5 (≈ 30.4 µM) |  |  |  |  | 0.75 (≈ 1.82 µM) | 0.39 (≈ 0.948 µM) | <0.1 | 
CCCCCCC/C=C/C(=O)N1C(=O)/C(=C(\O)C2CCN(C(=O)OC(C)(C)C)CC2)C(=O)[C@H]1CC(C)C [Compound 10, tert-butyl4-((Z)-((R)-1-((E)-dec-2-enoyl)-5-isobutyl-2,4-dioxopyrrolidin-3-ylidene)(hydroxy)methyl) piperidine-1-carboxylate] |  |  |  |  |  |  |  |  |  | 0.39 (≈ 0.752 µM) |  |  |  | 0.40 (≈ 0.771 µM) | MIC against Gram-positive bacteria, BA [2]: 0.78 µg/mL (≈ 1.5 µM); Hemolysis EC50 [15]: 61.61 µg/mL; Cytotox IC50 [4]: 14.22 µg/mL; MIC against Gram-positive bacteria, SPn [6]: 3.13 µg/mL (≈ 6.03 µM); MIC against Gram-positive bacteria, CD [14]: 0.25 µg/mL (≈ 0.482 µM); MIC against Gram-positive bacteria, MRSA [7]: 0.2 µg/mL (≈ 0.386 µM); MIC against Gram-positive bacteria, BS [8]: 1.56 µg/mL (≈ 3.01 µM); MIC against Gram-positive bacteria, SP [10]: 3.13 µg/mL (≈ 6.03 µM)
CCCCCCC/C=C/C(=O)N1C(=O)/C(=C(\O)c2ccc(F)cc2)C(=O)C1CC(C)C (stereo not shown) [Compound 13, (Z)-1-((E)-dec-2-enoyl)-3-((4-fluorophenyl)(hydroxy)methylene)-5-isobutylpyrrolidine-2,4-dione] | 0.39 (≈ 0.908 µM) | 67 | < 1 | 12.5 (≈ 29.1 µM) | < 0.1 | 0.39 (≈ 0.908 µM) | 6.25 (≈ 14.6 µM) | reduced the membrane potential in a manner similar to reutericyclin | reduced |  | did not disrupt the physical integrity | < 0.03 | 0.2 (≈ 0.466 µM) |  | 
(Z)-1-((E)-dec-2-enoyl)-3-(1-hydroxyethylidene)-5-isobutylpyrrolidine-2,4-dione [Compound 1, reference compound] |  |  |  |  |  |  |  |  | reduced | 0.20 | did not disrupt the physical integrity |  |  | 0.78 | dissipation of the membrane potential (S. aureus Newman [1]; listed as reutericyclin): completely dissipated; MIC against Gram-positive bacteria, BA [2]: 0.20 µg/mL; Hemolysis EC50 [15]: 27.87 µg/mL; Cytotox IC50 [4]: 7.46 µg/mL; Cytotox IC50 ([4]; listed as reutericyclin): 7.5 µg/mL; MIC against Gram-positive bacteria, SPn [6]: 3.13 µg/mL; MIC against Gram-positive bacteria, CD [14]: 0.09 µg/mL; MIC against Gram-positive bacteria, MRSA [7]: 0.4 µg/mL; MIC against Gram-positive bacteria, BS [8]: 0.39 µg/mL; MIC against Gram-positive bacteria, SP [10]: 6.25 µg/mL
